Screening results (PubChem)
proCasp3 act – procaspase-3 (human) activation | 330,000 tested, 0.11% active | activation, % at 8.5 µM | P42574 | recombinant procaspase-3 D3A, Ac-DEVD-pNA absorbance 405 nm | AID 463141;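 active = activation above the mean of all tested compounds plus 3 SD, cut at about 21% in these data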;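 also: 0% = DMSO alone and 100% = DMSO wells spiked with extra 5 µM PC-3 D3A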
Target sequence (P42574 whole entry D9A/D28A/D175A): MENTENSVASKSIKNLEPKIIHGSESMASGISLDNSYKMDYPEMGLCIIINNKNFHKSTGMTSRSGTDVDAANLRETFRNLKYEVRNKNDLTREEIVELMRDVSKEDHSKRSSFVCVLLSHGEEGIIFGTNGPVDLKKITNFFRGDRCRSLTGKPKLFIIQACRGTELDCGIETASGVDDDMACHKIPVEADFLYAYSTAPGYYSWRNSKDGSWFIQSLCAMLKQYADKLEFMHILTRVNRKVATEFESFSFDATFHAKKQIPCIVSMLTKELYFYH
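Test system: Procaspase-3 D3A mutant, all three cleavage aspartates alanine | Dosing: Single dose, 8.5 µM nominal compound, 0.8% DMSO | Schedule: 1 h preincubation, 2 h reaction | Technique: 405 nm absorbance of p-nitroaniline, reads at 0 and 120 min | Repeats: One well per compound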
aDG glyco up – increases alpha dystroglycan glycosylation; Pro5-aDG cells, alpha-DG glycosylation AlphaScreen (IIH6); 0% Pro5, 100% B10-LARGE cell signal; activation, % at 10 µM; 360,000 tested, 0.22% active;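 active = activation of at least 8% versus controls, or a plate z-score of at least 8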;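 also: Pro5 are CHO cells carrying HIG-tagged alpha-DG that lacks glycosylation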
proCasp7 act – counter-screen: procaspase-7 (human) activation; P55210; recombinant procaspase-7, Ac-DEVD-pNA absorbance 405 nm; D23A/D198A/D206A triple mutant, cannot self-cleave; scale: DMSO 0, 5 µM enzyme 100; activation, % at 8.5 µM; 330,000 tested, 0.093% active; AID 463210;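 active = percent activation above the screen-wide mean plus 3 SD, cut at about 25% in these data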
Target sequence (P55210 whole entry D23A/D198A/D206A): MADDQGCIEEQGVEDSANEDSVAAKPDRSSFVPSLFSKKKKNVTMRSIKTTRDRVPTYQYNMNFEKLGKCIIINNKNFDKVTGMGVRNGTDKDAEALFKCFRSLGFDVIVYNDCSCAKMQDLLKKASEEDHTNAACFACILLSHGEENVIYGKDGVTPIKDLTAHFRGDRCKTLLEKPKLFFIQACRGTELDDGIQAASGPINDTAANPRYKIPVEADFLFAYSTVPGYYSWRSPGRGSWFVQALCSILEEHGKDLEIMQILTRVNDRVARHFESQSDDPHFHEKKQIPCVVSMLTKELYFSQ
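Material: Procaspase-7 triple mutant (PC-7 D3A) | Quantity: 2 µM procaspase-7 mutant as dispensed | Reagent: DEVD-pNA substrate | Times: 1 h preincubation, 2 h reaction | Technique: 405 nm absorbance of p-nitroaniline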
GRK2 inh – inhibitors of human GRK2 displacing RNA aptamer; 330,000 tested, 0.59% active; bead flow cytometry, FAM-aptamer displacement from GRK2; inhibition of aptamer binding, % at 10 µM; P25098; AID 488847;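 active = inhibition of aptamer binding above 40%, roughly 3 SD of noise, on plates passing a quality check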;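 also: median bead fluorescence of bound FAM aptamer so fluorescent compounds give negative values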
CaV13 ICDI inh – Primary screen for inhibitors of IQ motif and Ca2+-dependent inactivation inhibitor domain binding in CACNA1D, Förster resonance energy transfer in living cells, …; HEK cells, CFP/YFP FRET ICDI-IQ, plate reader, 10 min; percent FRET-ratio fall versus neutral wells; inhibition, % at 12.3 µM; 340,000 tested, 0.098% active;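 active = mean replicate inhibition of at least 30% and at least 1% of replicates passing that level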;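 also: 0% = median of the neutral control wells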
T cell modulator – modulates CD8 T cell binding to vesicles | AID 2052 | 2C CD8+ T cell-vesicle binding, flow cytometry; active compounds read low | 330,000 tested, 0.068% active | response (vesicle binding), % at 7 µM;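 active = response, share of CD8 T cells binding vesicles, and their 90th percentile fluorescence all below set limits, cut at about 80% in these data, passing the limit was not always enough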;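 also: values below 100% mean blocked vesicle binding to the CD8+ T cells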
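System: murine 2C transgenic CD8+ T lymphocytes; also added: QL9-loaded Drosophila micro-vesicles; times: binding 1.5 h at 37 °C; measured by: flow cytometry, PE anti-B7-1 (FL2) versus Alexa647 anti-CD8 (FL8), PFA-fixed; control set: Peptide-free naked vesicles (low) and QL9 vesicles with 0.7% DMSO vehicle (high)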
Numbers without * were called inactive; i = inactive; x = no result given; + = active, no number. Hits are enriched below; roughly 1.1% of the tested compounds scored in any of these assays.

SMILES	proCasp3 act	aDG glyco up	proCasp7 act	GRK2 inh	CaV13 ICDI inh	T cell modulator
C=CCNC(=S)Nc1sc2c(c1C(N)=O)CCCC2	-18	0	-21	x	-4	47*
CCOc1ccc(NC(=S)Nc2ccc3nsnc3c2)cc1	-20	7.8*	-28	7	-8	306
Cc1cc(=O)oc2cc(OC(=O)c3cncc(Br)c3)ccc12	10	0	25	1	45*	702
Fc1ccc(CN2CCN(c3ncc(Cc4ccccc4)cn3)CC2)c(Cl)c1	x	x	x	x	-7	x
Cc1c(OCc2ccccc2)cccc1OCc1ccccc1	9	0	5	x	-9	x
CCNS(=O)(=O)c1ccc(NC(=O)c2cccnc2)cc1	5	17*	1	2	-4	367
OC(COc1ccc2cc(Br)ccc2c1)CN1CCCC1 (stereo not drawn)	-2	4.7*	0	0	-8	149
CC1(C)CC(=O)C2=C(C1)NC1=C(C(=O)c3ccccc31)C2c1ccccc1 (stereo not drawn)	9	0	3	3	-3	376
COC[C@@H]1CCCN1[C@H]1CS(=O)(=O)N[C@@H]1COCc1ccccc1	x	0	x	x	-8	x
Nc1[nH]c(C(=O)c2ccc(Cl)cc2)c(-c2ccc(Br)cc2)c1C(=O)NCc1ccc(Cl)cc1Cl	x	x	x	x	-15	x
C[C@H](CO)N1C[C@H](C)[C@@H](CN(C)C)Oc2c(NS(=O)(=O)c3ccccc3)cccc2C1=O	7	0	5	3	-10	0.0*
CN[C@H]1C[C@@H](c2ccccc2Br)N(C(C)=O)C[C@H]1CO	x	x	x	x	-5	x
O=S1(=O)CC(N2CCCC2)CN1Cc1cn(Cc2ccc(C(F)(F)F)cc2)nn1 (stereo not drawn)	x	x	x	x	-3	x
CCc1ccc(OCC(=O)OCC(=O)c2ccc3c(c2)NC(=O)CO3)cc1	-1	0	0	0	-7	275
O=C(Cc1nnc(NC(=O)c2ccccc2)s1)N/N=C/c1ccco1	0	0	1	0	-5	0.0*
Cc1ccc(S(=O)(=O)Nc2ccccc2C=Nc2cccc(C)c2C)cc1	-9	0	2	0	-17	0.0*
COC(=O)C1=C(C)N(C)C(=NCC2CC2)NC1c1ccc(Cl)cc1 (stereo not drawn)	x	x	x	x	-4	x
COC(=O)[C@]12C[C@H](CC(=O)N3CCSCC3)C(=O)N(Cc3ccccc3)C1=C[C@H](C(C)(C)C)O[C@@H]2C	x	x	x	x	-11	x
CCOC(=O)CC1CCCCN1C(=O)c1cc(COc2cccc3cnccc23)on1 (stereo not drawn)	7	6.7*	6	0	-7	234
Cc1ccc(NC(=O)C2CCN(S(=O)(=O)c3ccc4ccccc4c3)CC2)nc1	x	0	x	x	-4	x
COCCN(C(=O)Cn1c(C(F)(F)F)nc2ccccc21)c1c(N)n(Cc2ccccc2)c(=O)[nH]c1=O	7	0	5	0	-3	88
O=C(O)C(=Cc1ccc([N+](=O)[O-])cc1)c1ccccc1	x	x	x	x	-12	x
O=C(c1cccc(-n2cccc2)c1)N1CCN(S(=O)(=O)c2ccccc2)CC1	3	0	-9	81*	-4	526
N#Cc1ccc(NCC(=O)Nc2ccc(S(=O)(=O)N3CCCCC3)cc2)cc1	8	0	12	1	-5	677
O=C(NCCc1ccccc1Cl)[C@@H]1CCCN1C(=O)[C@@H](NS(=O)(=O)c1ccc(F)cc1F)C1CCCCC1	x	x	x	x	-11	x
SMILES	proCasp3 act	aDG glyco up	proCasp7 act	GRK2 inh	CaV13 ICDI inh	T cell modulator
CCCOc1ccc(C(=O)CCC(=O)OCC(=O)Nc2ccc(OCC)cc2)cc1	-13	x	3	85*	-2	443
Cc1ccc(C(=O)Nc2cccc(C(=O)NC3CCCC3)c2)cc1	0	0	12	1	-2	182
Oc1ccc(N=C/C=C/c2cccc(Br)c2)cc1-c1nc2ccccc2s1	3	0	-3	85*	x	663
Cc1ccc(C)c(NC(=O)/C(C#N)=C/c2ccc(Sc3nncn3C)c([N+](=O)[O-])c2)c1	16	x	12	3	x	179
COc1cccc(CN(C)C(=O)c2cc(COc3ccc4ncccc4c3)on2)c1	-3	13*	-1	2	0	154
Cc1cc(N2CCNC[C@@H]2C)ccc1N1CCN(Cc2ccccc2)[C@@H](C)C1	x	x	x	x	-8	x
N#Cc1c(NCCCO)nc(NCc2ccccc2)c2c1CCN(Cc1ccccc1)C2	-15	0	-25	2	32*	225
CCCOc1ccccc1/C=C1\SC(N)=NC1=O	x	0	x	0	44*	170
CC(C)NS(=O)(=O)c1ccc(OCC(=O)NCCC2=CCCCC2)cc1	-7	0	-2	0	-9	214
CCOc1ccccc1NC(=O)COc1ccc2ccc(=O)oc2c1	3	0	3	1	-2	178
C/C(=N\NC(=S)NCc1ccccc1)c1ccc2ccccc2c1	-9	0	2	98*	-6	260
O=C(OCC(=O)N1CCN(S(=O)(=O)c2ccc(Cl)cc2)CC1)C1CCC1	-5	0	-3	1	-15	451
Cc1ccc(C)n1-c1ccc(C(=O)O)cc1	-7	x	5	82*	x	293
Cc1noc(C)c1S(=O)(=O)N1CCCc2nc(-c3ccc(Br)cc3)ccc21	x	x	x	x	-5	x
